Data set [1] has as its system Rattus norvegicus. Description: Toxicity in Sprague-Dawley rat assessed as decrease in core body temperature at 0.3 mg/kg, po measured after 60 mins by rectal probe method. In kind it is organism-based. As to conditions: in vivo, 1 h.
Data set [2] concerns the target T1, Cannabinoid receptor 2 (Homo sapiens, UniProt P34972). The data set is described as follows: Agonist activity at recombinant human CB2 receptor expressed in HEK293 cells assessed as increase in beta arrestin recruitment measured after 2 to 3 hrs by PathHunter assay relative to CP55940. In kind it is functional, cell-based.
The target of data set [3] is T2, Cannabinoid receptor 2 (Rattus norvegicus, UniProt Q9QZN9).
T2 sequence (Q9QZN9 whole entry): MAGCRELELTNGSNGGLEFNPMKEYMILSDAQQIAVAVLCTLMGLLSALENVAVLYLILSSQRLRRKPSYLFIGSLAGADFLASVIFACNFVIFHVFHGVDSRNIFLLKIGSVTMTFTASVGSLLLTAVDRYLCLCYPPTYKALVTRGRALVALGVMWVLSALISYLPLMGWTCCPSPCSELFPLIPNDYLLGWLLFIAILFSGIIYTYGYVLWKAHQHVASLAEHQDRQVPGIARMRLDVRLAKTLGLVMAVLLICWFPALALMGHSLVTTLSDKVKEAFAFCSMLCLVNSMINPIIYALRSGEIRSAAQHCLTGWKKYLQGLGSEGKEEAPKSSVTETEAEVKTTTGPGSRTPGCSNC
The data set is described as follows: Agonist activity at recombinant rat CB2 receptor expressed in HEK293 cells assessed as increase in beta arrestin recruitment measured after 2 to 3 hrs by PathHunter assay. In kind it is functional, cell-based.

Data set [4] concerns the target Cannabinoid receptor 1 (Rattus norvegicus, UniProt P20272). Description: Agonist activity at recombinant rat CB1 receptor expressed in HEK293 cells assessed as increase in beta arrestin recruitment measured after 2 to 3 hrs by PathHunter assay. In kind it is functional, cell-based.
In data set [5] the target is T1, Cannabinoid receptor 2. The data set is described as follows: Agonist activity at recombinant human CB2 receptor expressed in HEK293 cells assessed as increase in beta arrestin recruitment measured after 2 to 3 hrs by PathHunter assay. In kind it is functional, cell-based.
Data set [6] deals with T3, Cannabinoid receptor 1 (Homo sapiens, UniProt P21554). Description: Agonist activity at recombinant human CB1 receptor expressed in HEK293 cells assessed as increase in beta arrestin recruitment measured after 2 to 3 hrs by PathHunter assay. The format is functional, cell-based.
T3 sequence (P21554 whole entry): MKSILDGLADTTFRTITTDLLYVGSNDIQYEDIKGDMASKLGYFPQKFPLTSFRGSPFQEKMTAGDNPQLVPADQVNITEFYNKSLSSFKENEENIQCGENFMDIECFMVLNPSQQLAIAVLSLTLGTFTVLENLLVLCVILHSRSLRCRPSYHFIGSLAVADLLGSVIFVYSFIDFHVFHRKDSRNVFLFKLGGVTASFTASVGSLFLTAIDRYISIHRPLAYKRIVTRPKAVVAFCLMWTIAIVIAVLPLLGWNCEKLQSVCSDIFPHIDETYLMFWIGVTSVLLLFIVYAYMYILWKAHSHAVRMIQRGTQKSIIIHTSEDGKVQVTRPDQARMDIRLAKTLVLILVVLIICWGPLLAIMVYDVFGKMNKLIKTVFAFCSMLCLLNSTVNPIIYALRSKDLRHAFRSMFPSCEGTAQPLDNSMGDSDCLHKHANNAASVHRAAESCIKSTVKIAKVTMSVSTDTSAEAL
Data set [7] can be described thus: Half life in human liver microsomes. The format is ADME, microsome.
The nature of data set [8]: Half life in rat liver microsomes. The format is ADME, microsome.
Data set [9] deals with T4, Cannabinoid receptor 2 (Rattus norvegicus) (UniProt Q9QZN9).
T4 sequence (whole entry): T2 sequence (Q9QZN9 whole entry)
The data set is described as follows: Agonist activity at recombinant rat CB2 receptor expressed in HEK293 cells assessed as increase in beta arrestin recruitment measured after 2 to 3 hrs by PathHunter assay relative to CP55940. The format is functional, cell-based. An outline of the steps:
(§1)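 Beta-arrestin recruitment EC50 is the mean of three or more independent experiments (logSD < 0.4). Intrinsic activity (Emax) is expressed relative to CP-55,940 set at 100.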

The nature of data set [10]: Half life in mouse liver microsomes. The format is ADME, microsome.
A short description of data set [11]: Ratio of drug level in brain to plasma in Sprague-Dawley rat at 3 mg/kg, po measured after 2 hrs. The format is ADME, organism-based. The conditions noted are these: brain and plasma, read-out: BPR.
Data set [12] relates to Rattus norvegicus. Description: Toxicity in Sprague-Dawley rat assessed as effect on locomotor activity up to 100 mg/kg, po. In kind it is organism-based. As to conditions: in vivo.
In data set [13] the test system is Rattus norvegicus. Description: Toxicity in Sprague-Dawley rat assessed as change in body temperature up to 100 mg/kg, po. In kind it is organism-based. The conditions noted are these: in vivo.
Data set [14] concerns the target Cannabinoid receptor 1 (Rattus norvegicus) (UniProt P20272). The data set is described as follows: Agonist activity at recombinant rat CB1 receptor expressed in HEK293 cells assessed as increase in beta arrestin recruitment measured after 2 to 3 hrs by PathHunter assay relative to CP55940. The format is functional, cell-based. Put shortly: as §1
The target of data set [15] is T3, Cannabinoid receptor 1. The data set is described as follows: Agonist activity at recombinant human CB1 receptor expressed in HEK293 cells assessed as increase in beta arrestin recruitment measured after 2 to 3 hrs by PathHunter assay relative to CP55940. The format is functional, cell-based. Put shortly: as §1
Data set [16] has as its target T4, Cannabinoid receptor 2 (Rattus norvegicus). The data set is described as follows: Induction of recombinant HA-tagged rat CB2 receptor internalization expressed in CHOK1 cells at 10 uM measured after 1 hr by time-resolved flow cytometry relative to CP55940. The format is functional, cell-based.

Molecules are shown by their SMILES.

T1 sequence (P34972 whole entry): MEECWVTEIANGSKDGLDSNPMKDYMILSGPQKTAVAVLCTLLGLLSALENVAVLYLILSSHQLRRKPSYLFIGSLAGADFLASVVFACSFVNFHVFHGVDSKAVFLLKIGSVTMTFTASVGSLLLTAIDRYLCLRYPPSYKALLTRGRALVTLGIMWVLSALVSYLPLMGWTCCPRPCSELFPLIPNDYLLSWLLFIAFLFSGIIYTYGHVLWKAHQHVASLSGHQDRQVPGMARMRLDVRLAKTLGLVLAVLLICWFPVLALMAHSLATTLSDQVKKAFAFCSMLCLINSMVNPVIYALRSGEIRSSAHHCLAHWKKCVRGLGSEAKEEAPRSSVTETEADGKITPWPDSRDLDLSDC
Cannabinoid receptor 1 (Rattus norvegicus, UniProt P20272), sequence (P20272 whole entry): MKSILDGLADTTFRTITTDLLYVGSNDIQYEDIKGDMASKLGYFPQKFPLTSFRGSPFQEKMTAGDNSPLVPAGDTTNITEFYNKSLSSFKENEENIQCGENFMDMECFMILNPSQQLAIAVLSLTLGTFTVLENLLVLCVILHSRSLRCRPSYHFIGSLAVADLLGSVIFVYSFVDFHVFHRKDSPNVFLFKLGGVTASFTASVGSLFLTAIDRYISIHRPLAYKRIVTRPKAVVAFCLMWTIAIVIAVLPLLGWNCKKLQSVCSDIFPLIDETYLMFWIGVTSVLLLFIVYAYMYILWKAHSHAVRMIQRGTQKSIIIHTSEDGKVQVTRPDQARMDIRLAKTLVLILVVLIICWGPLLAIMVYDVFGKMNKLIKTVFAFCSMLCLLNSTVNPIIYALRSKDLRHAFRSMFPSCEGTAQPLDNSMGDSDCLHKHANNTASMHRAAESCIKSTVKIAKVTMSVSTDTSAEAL
Cannabinoid receptor 1 (Rattus norvegicus), sequence (P20272 whole entry): as above

In the case of `CCCCCCC(C)(C)c1ccc([C@@H]2C[C@H](O)CC[C@H]2CCCO)c(O)c1` [CP-55940], the Activity result in the data set on Rattus norvegicus [1] is reported as “Toxic”.

Turning to `CC(C)[C@@H](CO)NC(=O)c1nn(-c2c[n+]([O-])ccn2)c2c1C[C@@H]1C[C@H]21`, the results for the Emax (on Cannabinoid receptor 2 [2]; in data set [9]) were 103% and 88%, respectively. Moreover, the EC50 was 55 nM at Cannabinoid receptor 2 [3], over 10000 nM on Cannabinoid receptor 1 [4], 46 nM at Cannabinoid receptor 2 [5] and over 10000 nM on Cannabinoid receptor 1 [6]. The half-life in [7] and in data set [8] was over 1 h in each case.

Turning to `O=C(N[C@H](CO)C(F)(F)F)c1nn(-c2c[n+]([O-])ccn2)c2c1C[C@@H]1C[C@H]21`, the figures for the Emax (at Cannabinoid receptor 2 [2]; in [9]) were 98% and 85%, respectively. The EC50 is 530 nM at Cannabinoid receptor 2 [3], over 10000 nM at Cannabinoid receptor 1 [4], 280 nM at Cannabinoid receptor 2 [5] and over 10000 nM on Cannabinoid receptor 1 [6]. The half-life in data set [7] and in data set [8] was over 1 h throughout.

As for `O=C(N[C@H](CO)c1ccccc1)c1nn(-c2c[n+]([O-])ccn2)c2c1C[C@@H]1C[C@H]21`, the Emax on Cannabinoid receptor 2 [2] is 96%; in [9], 72%. For the same compound, the EC50 at Cannabinoid receptor 2 [3] was 60 nM; at Cannabinoid receptor 1 [4], over 10000 nM; at Cannabinoid receptor 1 [6], over 10000 nM. Besides, the half-life in data set [7] and in data set [8] was over 1 h each time.

In the case of `CC(C)(C)[C@@H](CO)NC(=O)c1nn(-c2cnccn2)c2c1C[C@H]1C[C@@H]21`, the Emax on Cannabinoid receptor 2 [2] was 104%; in data set [9] it was 78%. Further, the figures for the half-life in [10], in data set [7] and in data set [8] were 0.15 h, over 1 h and 0.633 h, respectively. Further, the EC50 at Cannabinoid receptor 2 [3] is 21 nM; on Cannabinoid receptor 1 [4] it was over 10000 nM; at Cannabinoid receptor 2 [5] it was 26 nM; at Cannabinoid receptor 1 [6], over 10000 nM.

Turning to `CC1(NC(=O)c2nn(-c3c[n+]([O-])ccn3)c3c2C[C@@H]2C[C@H]32)CC1`, the Emax at Cannabinoid receptor 2 [2] turned out to be 102%; in [9], 81%. Also, the EC50 at Cannabinoid receptor 2 [3] is 290 nM; on Cannabinoid receptor 1 [4], over 10000 nM; on Cannabinoid receptor 2 [5], 91 nM; at Cannabinoid receptor 1 [6], over 10000 nM.

Consider `O=C(NC1(C(F)(F)F)CCC1)c1nn(-c2c[n+]([O-])ccn2)c2c1C[C@@H]1C[C@H]21`, for which the maximum response (Emax) on Cannabinoid receptor 2 [2] came to 115%; in data set [9] it was 106%. Also, the EC50 on Cannabinoid receptor 2 [3] is 1.6 nM; on Cannabinoid receptor 1 [4], over 10000 nM; on Cannabinoid receptor 2 [5] it was 1.2 nM; on Cannabinoid receptor 1 [6], over 10000 nM. The half-life in [7] and in data set [8] was over 1 h each time.

Take `O=C(N[C@@H](CO)C(F)(F)F)c1nn(-c2c[n+]([O-])ccn2)c2c1C[C@@H]1C[C@H]21`: the Emax at Cannabinoid receptor 2 [2] was 119%; in data set [9], 107%. Further, the EC50 at Cannabinoid receptor 2 [3] was 35 nM; on Cannabinoid receptor 1 [4] it was over 10000 nM; on Cannabinoid receptor 2 [5], 17.2 nM; at Cannabinoid receptor 1 [6], over 10000 nM. The half-life in [7] and in data set [8] was over 1 h throughout.

For `CC(C)(C)[C@@H](CO)NC(=O)c1nn(-c2cnccn2)c2c1C[C@@H]1C[C@H]21`, the values for the Emax (at Cannabinoid receptor 2 [2]; in data set [9]) were 107% and 95%, respectively. Moreover, the half-life in data set [10] is 0.4 h; in data set [7] it was over 1 h; in data set [8] it was over 1 h. The EC50 on Cannabinoid receptor 2 [3] was 53 nM; at Cannabinoid receptor 1 [4] it was over 10000 nM; on Cannabinoid receptor 2 [5], 59 nM; at Cannabinoid receptor 1 [6] it was over 10000 nM. Also, the Kp at 2 h in data set [11] came out at 0.1.

For the compound `O=C(NC1(CO)CCCC1)c1nn(-c2c[n+]([O-])ccn2)c2c1C[C@@H]1C[C@H]21`, the Emax at Cannabinoid receptor 2 [2] came to 112%; in [9], 106%. Also, the EC50 on Cannabinoid receptor 2 [3] is 6.8 nM; at Cannabinoid receptor 1 [4], over 10000 nM; at Cannabinoid receptor 2 [5], 5.6 nM; at Cannabinoid receptor 1 [6] it was over 10000 nM. Also, the half-life in data set [7] and in data set [8] was over 1 h throughout.

As for `CC(C)(NC(=O)c1nn(-c2c[n+]([O-])ccn2)c2c1C[C@@H]1C[C@H]21)C(F)(F)F`, the values for the Emax (on Cannabinoid receptor 2 [2]; in data set [9]) were 108% and 98%, respectively. The EC50 is 6.3 nM on Cannabinoid receptor 2 [3], over 10000 nM at Cannabinoid receptor 1 [4], 2.3 nM on Cannabinoid receptor 2 [5] and over 10000 nM at Cannabinoid receptor 1 [6]. Also, the Activity entry in the data set with Rattus norvegicus [12] and in the data set with Rattus norvegicus [13] was “Non-Toxic” each time. The half-life in data set [7] and in data set [8] was over 1 h throughout. In addition, in [11], the Kp at 2 h amounted to 0.83.

Regarding `CC(C)(C)[C@@H](CF)NC(=O)c1nn(-c2c[n+]([O-])ccn2)c2c1C[C@@H]1C[C@H]21`, the Emax on Cannabinoid receptor 2 [2] is 107%; in data set [14], 107%; on Cannabinoid receptor 1 [15] it was 105%; in [9] it was 97%. Besides, the EC50 on Cannabinoid receptor 2 [3] amounted to 1.5 nM; at Cannabinoid receptor 1 [4] it was 840 nM; at Cannabinoid receptor 2 [5] it was 1.2 nM; on Cannabinoid receptor 1 [6], 1100 nM. Moreover, the half-life in data set [7] and in data set [8] was over 1 h in each case.

On to `O=C(NC1(C(F)(F)F)CC1)c1nn(-c2c[n+]([O-])ccn2)c2c1C[C@@H]1C[C@H]21`, for which the EC50 at Cannabinoid receptor 2 [3] is 14.5 nM; on Cannabinoid receptor 1 [4], over 10000 nM; on Cannabinoid receptor 1 [6], over 10000 nM. Further, the half-life in [7] and in data set [8] was over 1 h throughout. For the same compound, in [9], the Emax stood at 103%.

In the case of `CC(C)[C@@H](CF)NC(=O)c1nn(-c2c[n+]([O-])ccn2)c2c1C[C@@H]1C[C@H]21`, the Emax worked out at 98% at Cannabinoid receptor 2 [2], 74% in data set [14], 96% on Cannabinoid receptor 1 [15] and 87% in [9]. Further, the EC50 at Cannabinoid receptor 2 [3] was 6.4 nM; on Cannabinoid receptor 1 [4], 2700 nM; at Cannabinoid receptor 2 [5], 3.8 nM; on Cannabinoid receptor 1 [6], 6100 nM. Also, the half-life in [7] and in data set [8] was over 1 h throughout.

With `CC(C)(CO)NC(=O)c1nn(-c2cnccn2)c2c1C[C@H]1C[C@@H]21`, the half-life in [10], in data set [7] and in [8] was over 1 h each time. Further, in data set [9], the Emax came out at 85%.

As for `CC(C)(CO)NC(=O)c1nn(-c2ccc(F)cc2F)c2c1C[C@H]1C[C@@H]21`, the Activity in data set [16] amounted to 68%. The Emax in data set [9] is 46%.

In the case of `CC(C)(C)[C@H](CO)NC(=O)c1nn(-c2cnccn2)c2c1C[C@@H]1C[C@H]21`, the Emax at Cannabinoid receptor 2 [2] came to 78%. The EC50 at Cannabinoid receptor 2 [5] was 560 nM; on Cannabinoid receptor 1 [6] it was over 10000 nM.

Values taken from ChEMBL document CHEMBL4138258 (ACS Med Chem Lett, 2017).
